# From ChEMBL document CHEMBL1144666, “Indoleamine 2,3-dioxygenase is the anticancer target for a novel series of potent naphthoquinone-based inhibitors” (J Med Chem, 2008)
# The source made the active and inactive calls. The rule behind the calls is not given here.
# Biological target: T1, Indoleamine 2,3-dioxygenase 1 (Homo sapiens, UniProt P14902)
# Assay: Inhibition of purified human recombinant IDO
# Details: not given
SMILES,IC50 [µM],Activity,Ki [µM]
CC1(C)OC2=C(C(=O)c3ccccc3C2=O)C(N2CCOCC2)C1O (cis isomer),1.1,–,–
CC1=CC(=O)c2ccccc2C1=O [MENADIONE],1,–,–
CC1(C)C=CC2=C(O1)C(=O)c1ccccc1C2=O [DEHYDRO-ALPHA-LAPACHONE],0.214,–,–
COC(=O)C1(C)C=CC2=C(O1)C(=O)c1ccccc1C2=O (stereo not given),0.247,–,–
CC1=C(SC[C@H](NC(=O)CC[C@H](N)C(=O)O)C(=O)NCC(=O)O)C(=O)c2ccccc2C1=O,0.88,–,–
CC1(C)C=CC2=C(O1)C(=O)c1ccc(O)cc1C2=O,5.52,–,–
CCCCN[C@H]1C2=C(OC(C)(C)[C@H]1O)C(=O)c1ccccc1C2=O,0.13,–,–
COc1cccc2c1C(=O)C1=C(C=CC(C)(C)O1)C2=O,2.92,–,–
C=CCNC1C2=C(OC(C)(C)C1O)C(=O)c1ccccc1C2=O (trans isomer),0.186,–,–
CC1(C)OC2=C(C(=O)c3ccccc3C2=O)C(N2CCOCC2)C1O (trans isomer),0.361,–,–
CC1(C)CCC2=C(O1)C(=O)c1ccccc1C2=O [ALPHA-LAPACHONE],4.34,–,–
Cc1c(SC[C@H](NC(=O)CC[C@H](N)C(=O)O)C(=O)NCC(=O)O)c(O)c2ccccc2c1O,0.34,–,–
O=C1C=CC(=O)c2c(O)cccc21 [JUGLONE],1,–,–
CCCCNC1C2=C(OC(C)(C)C1O)C(=O)c1ccccc1C2=O (trans isomer),0.082,–,–
O=c1ccoc2ccccc12,–,inactive,–
CC1=C(C/C=C(\C)CCC[C@H](C)CCC[C@H](C)CCCC(C)C)C(=O)c2ccccc2C1=O,–,inactive,–
COC1C2=C(OC(C)(C)C1O)C(=O)c1ccccc1C2=O (trans isomer),3.96,–,–
CCc1c(C)cc2c(c1O)C(=O)C1=C(C2=O)C(C)(C)C(=O)C(C)(C(=O)OC)O1 (stereo not given),–,–,0.12
O=C1C=CC(=O)C(c2ccccc2)=C1,–,inactive,–

SMILES,IC50 [µM],Activity,Ki [µM]
CC1(C)OC2=C(C(=O)c3ccccc3C2=O)[C@@H]2O[C@@H]21,4.95,–,–
"O=C1C=Cc2ccccc2C1=O [1,2-NAPHTHOQUINONE]",7.1,–,–
CC1=CC(=O)C=CC1=O,–,inactive,–
O=C1C=C(O)C(=O)c2ccccc21 [LAWSONE],675,–,–
O=C1C(Cl)=C(Cl)C(=O)c2ccccc21 [Dichlon],0.28,–,–
CC1(C)C=CC2=C(O1)C(=O)c1c(O)cccc1C2=O,0.121,–,–
"COC1=CC(=O)c2ccccc2C1=O [2-Methoxy-1,4-naphthoquinone]",0.72,–,–
CC1(C)OC2=C(C(=O)c3ccccc3C2=O)C(O)C1Br (stereo not given),0.512,–,–
CC1(C)OC2=C(C(=O)c3ccccc3C2=O)C(OCc2ccccc2)C1O (stereo not given),1.09,–,–
CC1(C)OC2=C(C(=O)c3ccccc3C2=O)C(O)C1O (stereo not given),1.5,–,–
COC1C2=C(OC(C)(C)C1O)C(=O)c1ccccc1C2=O (cis isomer),0.976,–,–
COc1cccc2c1C(=O)C1=C(OC(C)(C)C=C1)C2=O,2.13,–,–
O=C1C=CC(=O)C=C1,–,inactive,–
CC1(C)C=CC2=C(O1)C(=O)c1cccc(O)c1C2=O,0.19,–,–
COc1ccc2c(c1)C(=O)C1=C(OC(C)(C)C=C1)C2=O,3.02,–,–
CC1(C)C=CC2=C(O1)C(=O)c1cc(O)ccc1C2=O,2.05,–,–
COc1ccc2c(c1)C(=O)C1=C(C=CC(C)(C)O1)C2=O,0.933,–,–
CC1(C)OC2=C(C(=O)c3ccccc3C2=O)C(SCc2ccccc2)C1O (trans isomer),2.12,–,–
CC1(C)OC2=C(C(=O)c3ccccc3C2=O)C(SCc2ccccc2)C1O (cis isomer),3.45,–,–

# Tested on: Mus musculus
# Assay: Antitumor activity in parous MMTV-Neu transgenic FVB mouse assessed as tumor volume at 25 mg/kg, ip qd for 5 days
# Format: functional, organism-based
# Set-up: dose 25 mg/kg
# Details: not given
# Summary of the method: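 Autochthonous mammary tumors in parous FVB MMTV-Neu mice expressing wild-type rat HER2/Neu. Agent given at 25 mg/kg for 5 consecutive days in the first week; paclitaxel cohorts received 13.3 mg/kg i.v. qd 3×/week over the 2-week treatment period. Read-out is fold change in volume of individual tumors, with mean ± SEM per group.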
row,SMILES,Activity
1,CC1=CC(=O)c2ccccc2C1=O [MENADIONE],Active

# Tested on: not listed separately
# Assay: Cytotoxicity against human TREx cells expressing doxycyclin-inducible IDO assessed as cell viability by SRB assay
# Format: functional
# Details: read-out: LD50 (the source's name)
# Summary of the method: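 T-REx cells with inducible human IDO cDNA, seeded at 20000/well in DMEM + 10% FBS, induced 72 h with 20 ng/mL doxycycline, rinsed, then exposed to serial compound dilutions in phenol red-free DMEM + 10% FBS for 18 h, in triplicate.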
row,SMILES,CC50 [µM]
1,CC1=CC(=O)c2ccccc2C1=O [MENADIONE],126

# Tested on: B16-F10
# Assay: Antitumor activity in mouse B16-F10 cells isografted IDO knockout C57BL/6 mouse at 25 mg/kg, ip qd for 5 days
# Format: functional, organism-based
# Set-up: dose 25 mg/kg
# Details: not given
# Summary of the method: (§1)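 Mice given 1 × 10^5 B16-F10 melanoma cells s.c.; i.p. dosing at 25 mg/kg qd 5 days a week begins 7 days later and runs until the experiment ends. Tumors are measured by caliper twice weekly until control tumors reach ~5000 mm3. Data are mean tumor size ± SEM. Treated and untreated groups are compared at study end by two-tailed Mann–Whitney test.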
row,SMILES,Activity
1,CC1=CC(=O)c2ccccc2C1=O [MENADIONE],inactive

# Tested on: B16-F10
# Assay: Antitumor activity in mouse B16-F10 cells isografted C57BL/6 mouse at 25 mg/kg, ip qd for 5 days
# Format: functional, organism-based
# Set-up: dose 25 mg/kg
# Details: not given
# Summary of the method: as §1
row,SMILES,Activity
1,CC1=CC(=O)c2ccccc2C1=O [MENADIONE],Active

# Tested on: B16-F10
# Assay: Antitumor activity in mouse B16-F10 cells isografted athymic NCr-nu/nu mouse at 25 mg/kg, ip qd for 5 days
# Format: functional, organism-based
# Set-up: dose 25 mg/kg
# Details: not given
# Summary of the method: as §1
row,SMILES,Activity
1,CC1=CC(=O)c2ccccc2C1=O [MENADIONE],inactive

# Biological target: T1, Indoleamine 2,3-dioxygenase 1
# Assay: Inhibition of purified human recombinant IDO expressed in TREx cells
# Details: not given
# Summary of the method: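 T-REx cells carrying doxycycline-inducible human IDO cDNA are seeded at 20000/well and induced 72 h with doxycycline. They are rinsed, then exposed in triplicate to serial dilutions in phenol red-free DMEM + 10% FBS for 18 h and TCA-fixed. Supernatant kynurenine is read with p-DMAB at 490 nm, corrected for SRB viability. IC50 is taken from a sigmoidal curve.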
# Target sequence in this assay (P14902 whole entry): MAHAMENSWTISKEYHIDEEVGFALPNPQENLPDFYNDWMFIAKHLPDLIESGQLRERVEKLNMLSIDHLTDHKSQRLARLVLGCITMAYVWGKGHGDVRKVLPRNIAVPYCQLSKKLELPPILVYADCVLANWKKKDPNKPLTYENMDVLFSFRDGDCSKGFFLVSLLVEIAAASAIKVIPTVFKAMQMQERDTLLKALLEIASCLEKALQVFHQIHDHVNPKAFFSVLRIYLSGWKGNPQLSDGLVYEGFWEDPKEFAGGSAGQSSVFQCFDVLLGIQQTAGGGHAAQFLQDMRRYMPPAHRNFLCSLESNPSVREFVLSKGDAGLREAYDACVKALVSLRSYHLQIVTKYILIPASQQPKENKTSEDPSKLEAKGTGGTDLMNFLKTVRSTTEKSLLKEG
row,SMILES,IC50 [µM]
1,CCCCNC1C2=C(OC(C)(C)C1O)C(=O)c1ccccc1C2=O (trans isomer),87
2,CC1(C)C=CC2=C(O1)C(=O)c1c(O)cccc1C2=O,69
